From ChEMBL document CHEMBL1777742, “Synthesis, cytotoxic activities and cell cycle arrest profiles of naphtho[2,1-α]pyrrolo[3,4-c]carbazole-5,7(6H,12H)-dione glycosides” (Bioorg Med Chem Lett, 2011)
Calls of active or inactive are those of the source. No cut-off for these calls is given here.

Assays:
Format in all cases: functional, cell-based
[1] = system: BXPC-3; test: Cytotoxicity against human BxPC3 cells
[2] = system: PC-3; test: Cytotoxicity against human PC3 cells
[3] = system: MCF7; test: Cytotoxicity against human MCF7 cells
[4] = system: MDA-MB-435; test: Cytotoxicity against human MDA-MB-435 cells
[5] = system: MDA-MB-231; test: Cytotoxicity against human MDA-MB-231 cells
[6] = system: MDA-MB-468; test: Cytotoxicity against human MDA-MB-468 cells
[7] = system: A549; test: Cytotoxicity against human A549 cells
[8] = system: HCT-116; test: Cytotoxicity against human HCT116 cells
[9] = system: MCF7; test: Cell cycle arrest in human MCF7 cells assessed as accumulation of cells at G1 phase at 10 uM after 24 hrs by FACS analysis
Summary of the method: (§1)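 MCF-7 breast cells were exposed to each compound at 10 μM for 24 h. Cell-cycle distribution was then analysed by FACS, reading the percentage of cells in G1 and S phases.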

[10] = system: MCF7; test: Cell cycle arrest in human MCF7 cells assessed as decrease of cells at S phase at 10 uM after 24 hrs by FACS analysis
Summary of the method: (§2)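 Cells were treated with a single 10 μM concentration and analysed by FACS for cell-cycle distribution. The read-out was the percentage of cells in the G1, S and G2/M phases. A 24 h exposure is stated for MCF-7; no duration is given for BxPC3.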

[11] = system: BXPC-3; test: Cell cycle arrest in human BxPC3 cells assessed as accumulation of cells at G2/M phase at 10 uM after 24 hrs by FACS analysis; summary of the method: as §2
[12] = system: MCF7; test: Cell cycle arrest in human MCF7 cells assessed as accumulation of cells at S phase at 10 uM after 24 hrs by FACS analysis; summary of the method: as §1
[13] = system: BXPC-3; test: Cell cycle arrest in human BxPC3 cells assessed as accumulation of cells at S phase at 10 uM after 24 hrs by FACS analysis
Summary of the method: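 BxPC3 cells were treated with each compound at 10 μM. The cell-cycle profile was determined by FACS as the percentage of cells in each phase, including S and G2/M.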

Row | Compound | IC50 [1] [µM] | IC50 [2] [µM] | IC50 [3] [µM] | IC50 [4] [µM] | IC50 [5] [µM] | IC50 [6] [µM] | IC50 [7] [µM] | IC50 [8] [µM] | Activity [9] | Activity [10] | Activity [11] | Activity [12] | Activity [13]
1 | O=C1NC(=O)c2c1c1c3ccccc3ccc1c1[nH]c3ccccc3c21 | 8.3 | 5.9 | 8.3 | 5.7 | 8.1 | > 10 | 2.6 | 5.7 | Active | Active | Active | – | –
2 | O=C1NC(=O)c2c1c1c3ccccc3ccc1c1c2c2ccccc2n1[C@@H]1O[C@H](CO)[C@@H](O)[C@H](O)[C@H]1O | 5.4 | 2.3 | 6.1 | 3.5 | 2.7 | 6.1 | 2.8 | 5.1 | inactive | – | – | Active | Active
3 | C[C@@H]1O[C@@H](n2c3ccccc3c3c4c(c5c6ccccc6ccc5c32)C(=O)NC4=O)[C@H](O)[C@H](O)[C@H]1O | 7.3 | 2.7 | 4.5 | 3.6 | 4.7 | 5 | 2.8 | 3.1 | inactive | – | – | Active | –
4 | O=C1NC(=O)c2c1c1c3ccccc3ccc1c1c2c2ccccc2n1[C@H]1C[C@H](O)[C@@H](CO)O1 | 7.4 | 2.6 | 7.3 | 4.1 | 3.3 | 9.1 | 3.4 | 8.7 | inactive | – | – | Active | Active
5 | O=C1NC(=O)c2c1c1c3ccccc3ccc1c1c2c2ccccc2n1[C@H]1OC[C@@H](O)[C@@H](O)[C@H]1O | 6.6 | 2.1 | 4.8 | 3.3 | 3.3 | 3.4 | 2 | 6 | inactive | – | – | Active | –
6 | O=C1NC(=O)c2c1c1c3ccccc3ccc1c1c2c2ccccc2n1[C@@H]1O[C@H](CO)[C@@H](O)[C@H]1O | 5.3 | 2.4 | 5.3 | 3.2 | 2.4 | 4.4 | 2.1 | 3.8 | inactive | – | – | Active | Active
